{
  "source": "ChEMBL document CHEMBL1275375",
  "about": "“Properties and synthesis of 2-{2-fluoro (or bromo)-4-[(2-oxocyclopentyl)methyl]phenyl}propanoic acid: nonsteroidal anti-inflammatory drugs with low membrane permeabilizing and gastric lesion-producing activities” (J Med Chem, 2010)",
  "key": {"[1]": {"target": "T1, Prostaglandin G/H synthase 2 (Homo sapiens, UniProt P35354)", "T1 sequence (P35354 whole entry)": "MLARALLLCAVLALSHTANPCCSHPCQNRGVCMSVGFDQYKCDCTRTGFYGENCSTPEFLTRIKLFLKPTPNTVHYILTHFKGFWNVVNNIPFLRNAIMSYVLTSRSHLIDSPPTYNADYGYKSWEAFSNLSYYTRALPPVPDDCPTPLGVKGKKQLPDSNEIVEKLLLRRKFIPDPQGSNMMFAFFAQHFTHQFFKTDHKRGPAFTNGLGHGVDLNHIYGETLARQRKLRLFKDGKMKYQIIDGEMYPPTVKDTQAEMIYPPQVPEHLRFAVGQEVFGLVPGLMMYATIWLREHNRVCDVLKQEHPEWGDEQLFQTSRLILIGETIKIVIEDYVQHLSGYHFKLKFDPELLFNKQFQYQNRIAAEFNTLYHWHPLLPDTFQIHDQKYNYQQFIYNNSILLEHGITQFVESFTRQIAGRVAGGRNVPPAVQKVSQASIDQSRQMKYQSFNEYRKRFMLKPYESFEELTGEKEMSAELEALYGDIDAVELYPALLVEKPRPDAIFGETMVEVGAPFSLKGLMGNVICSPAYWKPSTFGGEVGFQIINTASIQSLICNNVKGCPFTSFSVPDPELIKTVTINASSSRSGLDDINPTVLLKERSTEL", "test": "Inhibition of COX2 in human whole blood assessed as PGE2 biosynthesis after 24 hrs by EIA", "assay_type": "tissue-based"}, "[2]": {"target": "Prostaglandin G/H synthase 1 (Homo sapiens, UniProt P23219)", "sequence (P23219 whole entry)": "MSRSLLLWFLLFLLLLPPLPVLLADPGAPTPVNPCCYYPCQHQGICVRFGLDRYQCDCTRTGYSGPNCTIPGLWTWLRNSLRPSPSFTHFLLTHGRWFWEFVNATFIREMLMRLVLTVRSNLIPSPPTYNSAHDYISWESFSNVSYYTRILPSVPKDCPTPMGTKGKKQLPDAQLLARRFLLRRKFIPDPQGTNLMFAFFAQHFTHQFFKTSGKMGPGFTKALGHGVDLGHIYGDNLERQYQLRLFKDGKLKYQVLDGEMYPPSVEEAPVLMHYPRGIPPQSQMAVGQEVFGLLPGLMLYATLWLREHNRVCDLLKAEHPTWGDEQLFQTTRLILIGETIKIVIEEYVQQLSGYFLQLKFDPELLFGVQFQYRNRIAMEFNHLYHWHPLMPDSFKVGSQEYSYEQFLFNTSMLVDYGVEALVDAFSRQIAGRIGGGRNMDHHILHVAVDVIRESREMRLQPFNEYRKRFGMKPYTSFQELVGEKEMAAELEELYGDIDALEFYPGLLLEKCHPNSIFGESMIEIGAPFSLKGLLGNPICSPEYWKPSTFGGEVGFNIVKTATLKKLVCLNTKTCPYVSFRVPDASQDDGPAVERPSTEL", "test": "Inhibition of COX1 in human whole blood assessed as TXB2 biosynthesis after 24 hrs by EIA", "assay_type": "tissue-based", "in_short": "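IC50 taken from a four-parameter logistic fit of dose-response curves. Ratio is COX-1 IC50 / COX-2 IC50. Mean ± SEM, n = 3.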"}, "Homo sapiens": {"species": "Homo sapiens", "test": "Selectivity ratio of IC50 for human COX1-derived TXB2 biosynthesis to IC50 for human COX2-derived PGE2 biosynthesis", "in_short": "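Human whole blood assay of COX-1- and COX-2-derived PG biosynthesis. IC50 taken from a four-parameter logistic fit of dose-response curves. Ratio is COX-1 IC50 / COX-2 IC50. Mean ± SEM, n = 3.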"}, "Rattus norvegicus [3]": {"system": "Rattus norvegicus", "test": "Antiinflammatory activity against Wistar rat assessed as decrease in gastric level of PGE2 at 52 to 65 mg/kg, po", "assay_type": "functional, organism-based", "conditions": "Stomach", "in_short": "(§1)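 Rats dosed orally (low or high dose); stomachs removed 8 h later and gastric PGE₂ level measured by EIA. Mean ± SEM, n = 3, compared with vehicle.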"}, "[4]": {"test": "Membrane permeabilization activity in calcein-loaded liposome assessed as calcein release at […] by fluorescence assay", "assay_type": "physicochemical", "conditions": "artificial membrane", "in_short": "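Calcein-loaded liposomes exposed to compound; release of self-quenched calcein into the medium read as a rise in fluorescence. Triton X-100 (10 μM) defined 100% permeabilization. Mean ± SEM, n = 3.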"}, "Rattus norvegicus [5]": {"system": "Rattus norvegicus", "test": "Antiinflammatory activity in rat assessed as inhibition of carrageenan-induced paw edema at 13 mg/kg, po administered 1 hr before carrageenan challenge measured after 3 to 6 hrs", "assay_type": "functional, organism-based", "parameters": "dose 13 mg/kg", "in_short": "(§2)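 Oral dosing of rats 1 h before intradermal injection of 1% carrageenan into the left hindpaw. Paw edema measured 3 h and 6 h after carrageenan. Mean ± SEM, n = 3-4, compared with vehicle.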"}, "Rattus norvegicus [6]": {"system": "Rattus norvegicus", "test": "Toxicity in Wistar rat assessed as gastric lesion at 52 to 65 mg/kg, po", "assay_type": "organism-based, Stomach", "parameters": "dose 52-65 mg/kg, route oral", "conditions": "in vivo", "in_short": "(§3)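 Rats dosed orally (low or high dose); stomachs removed 8 h after dosing and scored for hemorrhagic damage to give a lesion index. Mean ± SEM, n = 3.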"}, "Rattus norvegicus [7]": {"system": "Rattus norvegicus", "test": "Toxicity in Wistar rat assessed as gastric lesion at 43 to 53 mg/kg, po", "assay_type": "organism-based, Stomach", "parameters": "dose 43-53 mg/kg, route oral", "conditions": "in vivo", "in_short": "as §3"}, "Rattus norvegicus [8]": {"system": "Rattus norvegicus", "test": "Antiinflammatory activity in rat assessed as inhibition of carrageenan-induced paw edema at 11 mg/kg, po administered 1 hr before carrageenan challenge measured after 3 to 6 hrs", "assay_type": "functional, organism-based", "parameters": "dose 11 mg/kg", "in_short": "as §2"}, "Rattus norvegicus [9]": {"system": "Rattus norvegicus", "test": "Antiinflammatory activity against Wistar rat assessed as decrease in gastric level of PGE2 at 43 to 53 mg/kg, po", "assay_type": "functional, organism-based", "conditions": "Stomach", "in_short": "as §1"}, "Rattus norvegicus [10]": {"system": "Rattus norvegicus", "test": "Antiinflammatory activity against Wistar rat assessed as decrease in gastric level of PGE2 at 40 to 50 mg/kg, po", "assay_type": "functional, organism-based", "conditions": "Stomach", "in_short": "as §1"}, "Rattus norvegicus [11]": {"system": "Rattus norvegicus", "test": "Toxicity in Wistar rat assessed as gastric lesion at 40 to 50 mg/kg, po", "assay_type": "organism-based, Stomach", "parameters": "dose 40-50 mg/kg, route oral", "conditions": "in vivo", "in_short": "as §3"}, "Rattus norvegicus [12]": {"system": "Rattus norvegicus", "test": "Antiinflammatory activity in rat assessed as inhibition of carrageenan-induced paw edema at 10 mg/kg, po administered 1 hr before carrageenan challenge measured after 3 to 6 hrs", "assay_type": "functional, organism-based", "parameters": "dose 10 mg/kg", "in_short": "as §2"}},
  "note": "pIC50: −log10 of the molar value. Calls of active or inactive are those of the source. The rule behind the calls is not given here.",
  "data": [
    {"smiles": "CC(C(=O)O)c1ccc(C[C@@H]2CCC[C@@H]2O)cc1Br", "note": "(relative stereo)", "values": [
      {"measurement": "pIC50", "setting": "[1]", "value": 4.47},
      {"measurement": "pIC50", "setting": "[2]", "value": 5.14},
      {"measurement": "Ratio IC50", "setting": "Homo sapiens", "value": 0.2}
    ]},
    {"smiles": "CC(C(=O)[O-])c1ccc(CC2CCCC2=O)cc1Br.[Na+]", "note": "(stereo not drawn) [BROMOLOXOPROFEN]", "values": [
      {"measurement": "pIC50", "setting": "[1]", "value": 4.19},
      {"measurement": "Activity", "setting": "Rattus norvegicus [3]", "value": "Active"},
      {"measurement": "pIC50", "setting": "[2]", "value": 4.52},
      {"measurement": "Ratio IC50", "setting": "Homo sapiens", "value": 0.5},
      {"measurement": "Activity", "setting": "[4]", "value": "Not Active"},
      {"measurement": "Activity", "setting": "Rattus norvegicus [5]", "value": "Active"},
      {"measurement": "Activity", "setting": "Rattus norvegicus [6]", "value": "Toxic"}
    ]},
    {"smiles": "CC(C(=O)[O-])c1ccc(CC2CCCC2=O)cc1F.[Na+]", "note": "(stereo not drawn) [FLUORO LOXOPROFEN]", "values": [
      {"measurement": "pIC50", "setting": "[1]", "value": 4.84},
      {"measurement": "Activity", "setting": "Rattus norvegicus [7]", "value": "Toxic"},
      {"measurement": "pIC50", "setting": "[2]", "value": 4.62},
      {"measurement": "Ratio IC50", "setting": "Homo sapiens", "value": 2.5},
      {"measurement": "Activity", "setting": "[4]", "value": "Not Active"},
      {"measurement": "Activity", "setting": "Rattus norvegicus [8]", "value": "Active"},
      {"measurement": "Activity", "setting": "Rattus norvegicus [9]", "value": "Active"}
    ]},
    {"smiles": "CC(C(=O)[O-])c1ccc(CC2CCCC2=O)cc1.[Na+]", "note": "(stereo not drawn) [LOXOPROFEN SODIUM]", "values": [
      {"measurement": "pIC50", "setting": "[1]", "value": 5.00},
      {"measurement": "Activity", "setting": "Rattus norvegicus [10]", "value": "Active"},
      {"measurement": "pIC50", "setting": "[2]", "value": 4.63},
      {"measurement": "Ratio IC50", "setting": "Homo sapiens", "value": 2.5},
      {"measurement": "Activity", "setting": "[4]", "value": "Active"},
      {"measurement": "Activity", "setting": "Rattus norvegicus [11]", "value": "Toxic"},
      {"measurement": "Activity", "setting": "Rattus norvegicus [12]", "value": "Active"}
    ]},
    {"smiles": "CC(C(=O)O)c1ccc(C[C@@H]2CCC[C@@H]2O)cc1F", "note": "(relative stereo)", "values": [
      {"measurement": "pIC50", "setting": "[1]", "value": 4.32},
      {"measurement": "pIC50", "setting": "[2]", "value": 5.11},
      {"measurement": "Ratio IC50", "setting": "Homo sapiens", "value": 0.2}
    ]},
    {"smiles": "CC(C(=O)O)c1ccc(C[C@H]2CCC[C@@H]2O)cc1F", "note": "(relative stereo)", "values": [
      {"measurement": "pIC50", "setting": "[1]", "value": 5.51},
      {"measurement": "pIC50", "setting": "[2]", "value": 6.22},
      {"measurement": "Ratio IC50", "setting": "Homo sapiens", "value": 0.4}
    ]},
    {"smiles": "CC(C(=O)O)c1ccc(C[C@H]2CCC[C@@H]2O)cc1Br", "note": "(relative stereo)", "values": [
      {"measurement": "pIC50", "setting": "[1]", "value": 5.07},
      {"measurement": "pIC50", "setting": "[2]", "value": 5.66},
      {"measurement": "Ratio IC50", "setting": "Homo sapiens", "value": 0.3}
    ]}
  ]
}
